Broadly, the MIC is the lowest concentration that inhibits growth of the organism.

≈ marks a conversion by molar mass, not a printed value.

Here are results for twelve compounds from ChEMBL document CHEMBL1145483, “A Candida albicans petite mutant strain with uncoupled oxidative phosphorylation overexpresses MDR1 and has diminished susceptibility to fluconazole and voriconazole” (2007).

Holding throughout (assay type): functional
In experiment [1] the test system is Candida albicans. Description: Antimicrobial activity against Candida albicans P5 after 24 hrs by broth macrodilution method. Particulars: P5, 24 h. In outline: (§1)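 MICs were determined by standard broth macrodilution following the NCCLS M27-A yeast reference method, with readings at 24 h and 48 h. Strains were parental SC5314 and P5, a petite mutant with uncoupled oxidative phosphorylation recovered from SC5314 after serial passage through mouse spleens.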

For experiment [2], the system named is Candida albicans. Description: Antimicrobial activity against Candida albicans P5 after 48 hrs by broth macrodilution method. Particulars: P5, 48 h. In outline: as §1
For experiment [3], the system named is Candida albicans. In words: Antimicrobial activity against Candida albicans SC5314 after 24 hrs by broth macrodilution method. The following applies: SC5314, 24 h. In outline:
as §1

Experiment [4] has as its system Candida albicans. In words: Antimicrobial activity against Candida albicans SC5314 after 48 hrs by broth macrodilution method. The following applies: SC5314, 48 h. In a few lines:
as §1

Experiment [5] has as its system Candida albicans. Description: Ratio of MIC for Candida albicans P5 mutant to MIC for Candida albicans SC5314. In outline: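 The ratio is the P5 MIC divided by the SC5314 MIC, with both MICs obtained by standard broth macrodilution (NCCLS M27-A yeast reference method) and read at 24 h and 48 h. P5 is a petite mutant of SC5314 with uncoupled oxidative phosphorylation.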

As for `CC/N=c1\cc2oc3cc(NCC)c(C)cc3c(-c3ccccc3C(=O)OCC)c-2cc1C.Cl` [RHODAMINE 6G HYDROCHLORIDE], the MIC in experiment [1], in experiment [2], in experiment [3] and in experiment [4] was 8 µg/mL in each case.
For the compound `C[C@@H](c1ncncc1F)[C@](O)(Cn1cncn1)c1ccc(F)cc1F` [VORICONAZOLE], in experiment [5], the Ratio was found to be 8. Also, the minimum inhibitory concentration (MIC) stood at 0.032 µg/mL (≈ 0.0916 µM) in experiment [1], 0.032 µg/mL (≈ 0.0916 µM) in experiment [2], 0.004 µg/mL (≈ 0.0115 µM) in experiment [3] and 0.004 µg/mL (≈ 0.0115 µM) in experiment [4].
Consider `C[C@@H]1C[C@@H]([C@H](O)CC2CC(=O)NC(=O)C2)C(=O)[C@@H](C)C1` [CYCLOHEXIMIDE], for which the MIC in experiment [1] was 400 µg/mL (≈ 1420 µM); in experiment [2], 800 µg/mL (≈ 2840 µM); in experiment [3] it was 400 µg/mL (≈ 1420 µM); in experiment [4], 400 µg/mL (≈ 1420 µM).
With `C[C@H]1CCC/C=C/[C@@H]2C[C@H](O)C[C@H]2[C@H](O)/C=C/C(=O)O1` [BREFELDIN A], the MIC is 16 µg/mL (≈ 57.1 µM) in experiment [1], 32 µg/mL (≈ 114 µM) in experiment [2], 4 µg/mL (≈ 14.3 µM) in experiment [3] and 8 µg/mL (≈ 28.5 µM) in experiment [4].
In the same order, the values of `CCC(C)n1ncn(-c2ccc(N3CCN(c4ccc(OC[C@H]5CO[C@](Cn6cncn6)(c6ccc(Cl)cc6Cl)O5)cc4)CC3)cc2)c1=O` (stereo not given in full) [ITRACONAZOLE] are 0.016 µg/mL (≈ 0.0227 µM), 0.016 µg/mL (≈ 0.0227 µM), 0.016 µg/mL (≈ 0.0227 µM) and 0.016 µg/mL (≈ 0.0227 µM).
In the same order, the values of `Cc1cc(C)nc(NC(=O)NS(=O)(=O)c2ccccc2C(=O)O)n1` [SULFOMETURON] are 10 µg/mL (≈ 28.5 µM), 10 µg/mL (≈ 28.5 µM), 10 µg/mL (≈ 28.5 µM) and 10 µg/mL (≈ 28.5 µM).
In the same order, the values of `C[C@@H]1[C@H](O)[C@@H](C)/C=C/C=C/C=C/C=C/C=C/C=C/C=C/[C@H](O[C@@H]2O[C@H](C)[C@@H](O)[C@H](N)[C@@H]2O)C[C@@H]2O[C@](O)(C[C@@H](O)C[C@@H](O)[C@H](O)CC[C@@H](O)C[C@@H](O)CC(=O)O[C@H]1C)C[C@H](O)[C@H]2C(=O)O` [AMPHOTERICIN B] are 0.06 µg/mL (≈ 0.0649 µM), 0.125 µg/mL (≈ 0.135 µM), 0.06 µg/mL (≈ 0.0649 µM) and 0.125 µg/mL (≈ 0.135 µM).
With `OC(Cn1cncn1)(Cn1cncn1)c1ccc(F)cc1F` [FLUCONAZOLE], the Ratio in experiment [5] is on record as 8. Also, the MIC came to 1 µg/mL (≈ 3.27 µM) in experiment [1], 1 µg/mL (≈ 3.27 µM) in experiment [2], 0.125 µg/mL (≈ 0.408 µM) in experiment [3] and 0.125 µg/mL (≈ 0.408 µM) in experiment [4].
On to `C/C=C/C/C=C/CCC(=O)[C@H]1O[C@H]1C(N)=O` [CERULENIN], for which the MIC in experiment [1] came out at 4 µg/mL (≈ 17.9 µM); in experiment [2], 8 µg/mL (≈ 35.8 µM); in experiment [3] it was 2 µg/mL (≈ 8.96 µM); in experiment [4] it was 2 µg/mL (≈ 8.96 µM).
Turning to `CCCCNC(=O)n1c(NC(=O)OC)nc2ccccc21` [BENOMYL], the MIC in experiment [1], in experiment [2], in experiment [3] and in experiment [4] was 20 µg/mL (≈ 68.9 µM) throughout.
For the compound `CN(C)c1ccc(C(=C2C=CC(=[N+](C)C)C=C2)c2ccc(N(C)C)cc2)cc1.[Cl-]` [GENTIAN VIOLET], the MIC in experiment [1] worked out at 0.2 µg/mL; in experiment [2], 0.4 µg/mL; in experiment [3], 0.2 µg/mL; in experiment [4] it was 0.4 µg/mL.
Take `CC(=O)N1CCN(c2ccc(OC[C@H]3CO[C@](Cn4ccnc4)(c4ccc(Cl)cc4Cl)O3)cc2)CC1` [KETOCONAZOLE]: the MIC in experiment [1], in experiment [2], in experiment [3] and in experiment [4] was 0.064 µg/mL (≈ 0.12 µM) in each case.
